This note sets out measurements from ChEMBL document CHEMBL4808174, “Exploring Heteroaromatic Rings as a Replacement for the Labile Amide of Antiplasmodial Pantothenamides” (J Med Chem, 2021).

The source made the active and inactive calls. No cut-off for these calls is given here.

Series [1] in a line: Drug degradation in mouse liver microsomes in absence of NADPH after 60 mins. It counts as ADME, Microsome. The settings on record: read-out: Drug degradation. In short, it runs like this:
(§1)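 Degradation in mouse or human liver microsomes was followed over 60 min, with and without an NADPH-regenerating system.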

Series [2] concerns Plasmodium falciparum. The series is described as follows: Antiplasmodial activity against ring stage Plasmodium falciparum 3D7 infected in human erythrocytes assessed as inhibition of parasite growth incubated for 96 hrs in presence of 1 uM pantothenate by SYBR Green I dye based fluorescence assay. It counts as functional, organism-based. The settings on record: 3D7, Erythrocyte. An outline of the steps: (§2)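 P. falciparum 3D7 ring stages at 0.5% parasitemia and 1% hematocrit in Albumax II medium. Where specified, 100 μM sodium pantothenate was added. Incubation 96 h, then freeze-thaw and SYBR Safe lysis-buffer fluorescence. Chloroquine 0.25-25 μM served as zero-proliferation control. Experiments in triplicate; 100 μM pantothenate data from two experiments.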

Series [3] relates to Plasmodium knowlesi. The series is described as follows: Antiplasmodial activity against Plasmodium knowlesi infected in human erythrocytes assessed as inhibition of parasite growth incubated for 72 hrs in presence of 1 uM pantothenate by SYBR Green I dye based fluorescence assay. It counts as functional, organism-based. The settings on record: Erythrocyte.
Series [4] can be described thus: Antiproliferative activity against human HFF cells assessed as cell proliferation at 100 uM incubated for 3 to 4 days in presence of 1 uM pantothenate by SYBR assay.
Series [5] relates to Plasmodium falciparum. In words: Antiplasmodial activity against ring stage Plasmodium falciparum 3D7 infected in human erythrocytes assessed as inhibition of parasite growth incubated for 24 hrs by SYBR Green I dye based fluorescence assay. Format: functional, organism-based. The following applies: Erythrocyte. An outline of the steps:
(§3)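 Triple-sorbitol-synchronized 3D7 ring-stage cultures at 0.5% parasitemia and 1% hematocrit were exposed to compound at ten concentrations at 37 °C in 96% N₂, 3% CO₂, 1% O₂. After 5, 10, 24 or 48 h, cells were washed three times and resuspended without compound. Total culture time 96 h, then SYBR Safe fluorescence. Three experiments in triplicate.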

Series [6] can be described thus: Antiproliferative activity against human HFF cells assessed as cell proliferation at 200 uM incubated for 3 to 4 days in presence of 1 uM pantothenate by SYBR assay.
Series [7] can be described thus: Drug concentration in BALB/c mouse plasma at 100 mg/kg/day, ip measured after 1 day. The following applies: whole blood, in the assay text read “whole blood” for “plasma”. It counts as ADME, organism-based. In short, it runs like this:
(§4)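 Dosing was 100 mg/kg ip in P. berghei-infected female BALB/c mice, repeated at 24 h. 10 μL tail whole blood was sampled by microsampling device at 3 h, at ~24 h (before the second dose) and at 48 h. Samples were extracted with 80% acetonitrile using diazepam as internal standard and quantified by LC-MS MRM against a spiked-blood standard curve of 5 ng/mL-20 μg/mL. LLQ was 16 or 17 nM. Mean of five mice.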

A short description of series [8]: Drug concentration in BALB/c mouse plasma at 100 mg/kg/day, ip measured after 2 days. It counts as ADME, organism-based. The following applies: whole blood, in the assay text read “whole blood” for “plasma”. An outline of the steps: as §4
Series [9] deals with Plasmodium falciparum. In words: Antiplasmodial activity against ring stage Plasmodium falciparum 3D7 infected in human erythrocytes assessed as inhibition of parasite growth incubated for 48 hrs by SYBR Green I dye based fluorescence assay. Format: functional, organism-based. The settings on record: Erythrocyte. In short, it runs like this:
as §3

Series [10] can be described thus: Selectivity index, ratio of IC50 for human HFF cells to IC50 for Plasmodium falciparum in presence of 1 uM pantothenate. Format: toxicity. The settings on record: HFF cells versus Plasmodium falciparum, read-out: Ratio IC50. In short, it runs like this:
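HFF cells grown 3-4 days in RPMI 1640 with 10% bovine calf serum and antibiotics, with compound up to 200 μM; SYBR Safe-based read-out. Selectivity index = HFF IC50 divided by P. falciparum IC50 at 1 μM pantothenate. Where HFF inhibition stayed below 50%, 200 μM (or 100 μM) was used as the HFF value to set limits.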

Series [11] has as its system Plasmodium falciparum. In words: Antiplasmodial activity against ring stage Plasmodium falciparum 3D7 infected in human erythrocytes assessed as inhibition of parasite growth incubated for 10 hrs by SYBR Green I dye based fluorescence assay. It counts as functional, organism-based. The settings on record: Erythrocyte. An outline of the steps: as §3
Series [12] in a line: Metabolic stability in mouse liver microsomes assessed as half life at 1 uM in presence or absence of NADPH regenerating system by LC-MS analysis. It counts as ADME, Microsome. An outline of the steps: (§5)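 Stability in mouse or human liver microsomes was measured with and without an NADPH-regenerating system, giving in vitro t1/2 and intrinsic clearance in μL/min/mg protein.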

Series [13] in a line: Apparent permeability of the compound across apical to basolateral side in human Caco-2 cells at 20 uM.
Series [14] can be described thus: Drug degradation in mouse liver microsomes in presence of NADPH after 60 mins. Format: ADME, Microsome. The following applies: 1 h. An outline of the steps: as §1
In series [15] the test system is Plasmodium falciparum. In words: Antiplasmodial activity against ring stage Plasmodium falciparum 3D7 infected in human erythrocytes assessed as inhibition of parasite growth at 100 uM pretreated with compound followed by parasite infection by SYBR Green I dye based fluorescence assay. Format: functional, organism-based. The following applies: Erythrocyte.
Series [16] relates to Plasmodium berghei. In words: Antiplasmodial activity against Plasmodium berghei ANKA infected in BALB/c mouse model of malaria assessed as reduction in parasitemia at 100 mg/kg/day, ip for 2 days by Giemsa staining based flow cytometry analysis. It counts as functional, organism-based. The settings on record: time 2.0 day. An outline of the steps:
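Female BALB/c mice, 8-12 weeks, infected ip with 1 × 10⁵ P. berghei ANKA-infected erythrocytes. Once parasitemia reached 0.4-1.5% (5 mice per group), 100 mg/kg was given ip in 150 mM NaCl containing 20.9% v/v DMSO; second dose at 24 h. Daily tail-bleed parasitemia was read by Giemsa-stained thin smear or by flow cytometry (JC-1, Hoechst 33342, anti-CD45/CD71/TER119).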

The nature of series [17]: Drug concentration in BALB/c mouse plasma at 100 mg/kg/day, ip measured after 3 hrs. It counts as ADME, organism-based. The settings on record: whole blood, in the assay text read “whole blood” for “plasma”. In short, it runs like this: as §4
A short description of series [18]: Metabolic stability in human liver microsomes assessed as half life at 1 uM in presence or absence of NADPH regenerating system by LC-MS analysis. Format: ADME, Microsome. In short, it runs like this:
as §5

A short description of series [19]: Metabolic stability in mouse liver microsomes assessed as intrinsic clearance at 1 uM in presence or absence of NADPH regenerating system measured per mg protein by LC-MS analysis. It counts as ADME, Microsome. The settings on record: read-out: CLH. In short, it runs like this: as §5
Series [20] is described as follows: Metabolic stability in human liver microsomes assessed as intrinsic clearance at 1 uM in presence of absence of NADPH regenerating system measured per mg protein by LC-MS analysis. It counts as ADME, Microsome. The following applies: read-out: CLH. In short, it runs like this: as §5
For series [21], the system named is Plasmodium falciparum. In words: Antiplasmodial activity against ring stage Plasmodium falciparum 3D7 infected in human erythrocytes assessed as inhibition of parasite growth incubated for 96 hrs in presence of 100 uM pantothenate by SYBR Green I dye based fluorescence assay. Format: functional, organism-based. The settings on record: 3D7, Erythrocyte. An outline of the steps: as §2

In series [22] the test system is Plasmodium falciparum. In words: Antiplasmodial activity against ring stage Plasmodium falciparum NF54 infected in human erythrocytes assessed as inhibition of parasite growth incubated for 72 hrs in presence of pantothenate by SYBR Green dye based fluorescence assay. It counts as functional, organism-based. The following applies: NF54, Erythrocyte.

In the case of `CCCCCc1cc(CNC(=O)[C@H](O)C(C)(C)CO)no1`, the metabolised at 1 h in [1] was 20%. Moreover, the IC50 was 160 nM in [2], 6.1 nM in series [3] and more than 1000 nM in [21]. In addition, the proliferation at 100 µM in [4] is 104%. Further, the result in series [5] and in series [9] was Active. The proliferation at 200 µM in series [6] is 71%. Moreover, the concentration at 24 h in series [7] is less than 17 nM. The same compound registered a concentration at 48 h in series [8] of less than 17 nM. Further, in series [10], the selectivity ratio at 1 µM was more than 1200. Besides, the result in series [11], in [15] and in series [16] was inactive. For the same compound, the half-life at 1 µM came to 0.55 h in series [12] and 2.53 h in [18]. The Papp A→B at 20 µM in series [13] amounted to 55 ×10⁻⁶ cm/s. In addition, the Stabilty entry in [14] is listed as “Unstable”. The concentration at 3 h in series [17] came to 72 nM. Moreover, the values for the microsomal CLint at 1 µM in series [19] and in series [20] were 53 µL/min/mg and 11 µL/min/mg, respectively.
In the case of `CCCCCC(=O)NCCNC(=O)[C@H](O)C(C)(C)CO`, in [22], the IC50 amounted to 630 nM.
